Test results reported in ChEMBL document CHEMBL4038321, “Design, Synthesis, and Pharmacokinetics of a Bone-Targeting Dual-Action Prodrug for the Treatment of Osteoporosis” (J Med Chem, 2017).

Legend:
[1] = tested on: Liver; assay: Drug uptake in Sprague-Dawley rat liver at 8.9 uCi, iv administered as bolus dose after 7 days; format: ADME, organism-based; conditions: in vivo, 168 h
In short: (§1)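 Female Sprague Dawley rats, about 13 weeks old, in five groups of three. Single IV tail-vein bolus of mixed 3H-conjugate (8.90 µCi/rat) and 14C-conjugate (1.77 µCi/rat), total dose 5.0 mg/kg. Vehicle was 10% Poloxamer 188, brought to pH 8.0 with NaHCO3, then diluted with an equal volume of PBS. Groups were killed at 6 h, 1, 7, 14 and 28 days. Tissues and femurs were incinerated in a biological oxidizer. Values are % of administered dose, with skeleton taken as 8% of body weight, averaged over three rats.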

[2] = tested on: Liver; assay: Drug uptake in Sprague-Dawley rat liver at 8.9 uCi, iv administered as bolus dose after 1 day; format: ADME, organism-based; conditions: in vivo, 24 h; in short: as §1
[3] = tested on: Spleen; assay: Drug uptake in Sprague-Dawley rat spleen at 8.9 uCi, iv administered as bolus dose after 14 days; format: ADME, organism-based; conditions: in vivo, 336 h
In short: (§2)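 Female Sprague Dawley rats, about 13 weeks old on arrival, in five groups of three. Single IV tail-vein bolus of mixed [3H]- and [14C]-labelled conjugate (8.90 and 1.77 µCi/rat), total 5.0 mg/kg. Vehicle was 10% Poloxamer 188 adjusted to pH 8.0 with NaHCO3, then diluted with an equal volume of PBS. Groups killed at 6 h, 1, 7, 14 and 28 days. Spleen radioactivity measured by oxidizer incineration and reported as percent of administered dose, averaged over three rats.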

[4] = tested on: Bone; assay: Drug uptake in Sprague-Dawley rat bone at 8.9 uCi, iv administered as bolus dose after 7 days; format: ADME, organism-based, Bone element; conditions: in vivo, 168 h; in short: as §1
[5] = tested on: Kidney; assay: Drug uptake in Sprague-Dawley rat kidney at 8.9 uCi, iv administered as bolus dose after 14 days; format: ADME, organism-based; conditions: in vivo, 336 h; in short: as §1
[6] = tested on: Kidney; assay: Drug uptake in Sprague-Dawley rat kidney at 8.9 uCi, iv administered as bolus dose after 7 days; format: ADME, organism-based; conditions: in vivo, 168 h; in short: as §1
[7] = tested on: Bone; assay: Drug uptake in Sprague-Dawley rat bone at 8.9 uCi, iv administered as bolus dose after 1 day; format: ADME, organism-based, Bone element; conditions: in vivo, 24 h; in short: as §1
[8] = tested on: Kidney; assay: Drug uptake in Sprague-Dawley rat kidney at 8.9 uCi, iv administered as bolus dose after 1 day; format: ADME, organism-based; conditions: in vivo, 24 h; in short: as §1
[9] = tested on: Bone; assay: Drug uptake in Sprague-Dawley rat bone at 8.9 uCi, iv administered as bolus dose after 14 days; format: ADME, organism-based, Bone element; conditions: in vivo, 336 h; in short: as §1
[10] = tested on: Spleen; assay: Drug uptake in Sprague-Dawley rat spleen at 8.9 uCi, iv administered as bolus dose after 7 days; format: ADME, organism-based; conditions: in vivo, 168 h; in short: as §2
[11] = tested on: Spleen; assay: Drug uptake in Sprague-Dawley rat spleen at 8.9 uCi, iv administered as bolus dose after 6 hrs; format: ADME, organism-based; conditions: in vivo; in short: as §2
[12] = tested on: Bone; assay: Drug uptake in Sprague-Dawley rat bone at 31 uCi, iv after 6 hrs by scintillation counting method; format: ADME, organism-based, Bone element; conditions: in vivo
In short: (§3)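 Three female Sprague Dawley rats, about 23 weeks old. IV tail-vein dose of 5 mg/kg 3H-conjugate (31.0 µCi/rat) in 10% Poloxamer 188, pH 8.0 with NaHCO3, diluted 1:1 with PBS. Blood was drawn at 0.5 to 6 h. At 6 h tissues, including long bones, were taken and analysed for radioactivity by oxidation and scintillation counting.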

[13] = tested on: Kidney; assay: Drug uptake in Sprague-Dawley rat kidney at 8.9 uCi, iv administered as bolus dose after 28 days; format: ADME, organism-based; conditions: in vivo, 672 h; in short: as §1
[14] = tested on: Liver; assay: Drug uptake in Sprague-Dawley rat liver at 8.9 uCi, iv administered as bolus dose after 14 days; format: ADME, organism-based; conditions: in vivo, 336 h; in short: as §1
[15] = tested on: Rattus norvegicus; assay: Toxicity in Sprague-Dawley rat assessed as unusual reaction at 8.9 uCi, iv administered as bolus dose after 28 dyas; format: organism-based; conditions: in vivo
In short: (§4)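 Same dual-label study: female Sprague Dawley rats got one IV tail-vein bolus of [3H] (8.90 µCi) plus [14C] (1.77 µCi) conjugate, total 5.0 mg/kg, in Poloxamer 188/PBS vehicle at pH 8.0. Groups of three were sacrificed up to 28 days after dosing.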

[16] = tested on: Brain; assay: Drug uptake in Sprague-Dawley rat brain at 8.9 uCi, iv administered as bolus dose after 6 hrs; format: ADME, organism-based; conditions: in vivo; in short: as §1
[17] = tested on: Spleen; assay: Drug uptake in Sprague-Dawley rat spleen at 8.9 uCi, iv administered as bolus dose after 1 day; format: ADME, organism-based; conditions: in vivo, 24 h; in short: as §2
[18] = tested on: Plasma; assay: Drug metabolism in rat plasma assessed as tritium label liberation preincubated with rat plasma followed by bovine bone powder addition measured after 24 hrs; format: ADME, cell-free
In short: (§5)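 Tritium-labelled conjugate incubated in rat plasma at 37 °C. At fixed times the incubate was stirred with bovine bone powder to adsorb intact conjugate and any cleaved bisphosphonate. Unbound radioactivity in the supernatant was then counted as liberated label.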

[19] = tested on: Serum; assay: Drug metabolism in rat serum assessed as tritium label liberation preincubated with bovine bone powder followed by rat serum addition measured after 24 hrs; format: ADME, cell-free
In short: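 Tritium-labelled conjugate first bound to bovine bone powder for 30 min in buffer. The powder was filtered, resuspended and incubated in fresh rat serum. Buffer and inactivated serum were run alongside. Tritium liberated after 24 h was measured.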

[20] = tested on: Plasma; assay: Drug metabolism in rat plasma assessed as tritium label liberation preincubated with rat plasma followed by bovine bone powder addition measured after 30 mins; format: ADME, cell-free; conditions: 0.5 h; in short: as §5
[21] = tested on: Heart; assay: Drug uptake in Sprague-Dawley rat heart at 8.9 uCi, iv administered as bolus dose after 7 days; format: ADME, organism-based; conditions: in vivo, 168 h; in short: as §1
[22] = tested on: Liver; assay: Drug uptake in Sprague-Dawley rat liver at 31 uCi, iv after 6 hrs by scintillation counting method; format: ADME, organism-based; conditions: in vivo; in short: as §3
[23] = tested on: Plasma; assay: Drug metabolism in rat plasma assessed as tritium label liberation preincubated with rat plasma followed by bovine bone powder addition measured after 4 hrs; format: ADME, cell-free; in short: as §5
[24] = tested on: Rattus norvegicus; assay: Toxicity in Sprague-Dawley rat at 31 uCi, iv administered via tail vein after 6 hrs; format: organism-based; conditions: in vivo
In short: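 Three female Sprague Dawley rats, about 23 weeks old on arrival, received an IV tail-vein injection of 5 mg/kg conjugate with 31.0 µCi [3H] per rat. Vehicle was 10% Poloxamer 188 adjusted to pH 8.0 with NaHCO3 and diluted 1:1 with PBS. Tolerability was observed over 6 h with blood sampling, and the study ended at 6 h.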

[25] = tested on: Bone; assay: Drug uptake in Sprague-Dawley rat bone at 8.9 uCi, iv administered as bolus dose after 28 days; format: ADME, organism-based, Bone element; conditions: in vivo, 672 h; in short: as §1
[26] = tested on: Brain; assay: Drug uptake in Sprague-Dawley rat brain at 8.9 uCi, iv administered as bolus dose after 1 day; format: ADME, organism-based; conditions: in vivo, 24 h; in short: as §1
[27] = tested on: Rattus norvegicus; assay: Toxicity in Sprague-Dawley rat assessed as behavioral change at 8.9 uCi, iv administered as bolus dose after 28 dyas; format: organism-based; conditions: in vivo; in short: as §4
[28] = Drug metabolism in rat plasma at 100 uM measured after 24 hrs by HPLC analysis; format: ADME, cell-free; conditions: read-out: Drug metabolism
In short: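 Conjugate incubated in rat plasma at 37 °C for 24 h and compared with inactivated control plasma. Aliquots were taken at 0, 1, 2, 4 and 24 h and quenched with methanol containing 1.0 M HCl, then centrifuged. Remaining conjugate in the supernatant was quantified by reverse-phase HPLC with UV detection at 254 nm.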

[29] = tested on: Bone; assay: Drug uptake in Sprague-Dawley rat bone at 8.9 uCi, iv administered as bolus dose after 6 hrs; format: ADME, organism-based, Bone element; conditions: in vivo; in short: as §1
[30] = tested on: Liver; assay: Drug uptake in Sprague-Dawley rat liver at 8.9 uCi, iv administered as bolus dose after 28 days; format: ADME, organism-based; conditions: in vivo, 672 h; in short: as §1
[31] = tested on: Liver; assay: Drug uptake in Sprague-Dawley rat liver at 8.9 uCi, iv administered as bolus dose after 6 hrs; format: ADME, organism-based; conditions: in vivo; in short: as §1
[32] = tested on: Spleen; assay: Drug uptake in Sprague-Dawley rat spleen at 8.9 uCi, iv administered as bolus dose after 28 days; format: ADME, organism-based; conditions: in vivo, 672 h; in short: as §2
[33] = tested on: Heart; assay: Drug uptake in Sprague-Dawley rat heart at 8.9 uCi, iv administered as bolus dose after 6 hrs; format: ADME, organism-based; conditions: in vivo; in short: as §1
[34] = tested on: Kidney; assay: Drug uptake in Sprague-Dawley rat kidney at 8.9 uCi, iv administered as bolus dose after 6 hrs; format: ADME, organism-based; conditions: in vivo; in short: as §1
[35] = tested on: Heart; assay: Drug uptake in Sprague-Dawley rat heart at 8.9 uCi, iv administered as bolus dose after 1 day; format: ADME, organism-based; conditions: in vivo, 24 h; in short: as §1

## [3H]c1ccc(C(F)(F)[C@@H](/C=C/[C@H]2CCC(=O)N2CCCCCCC(=O)OCC)OC(=O)Cc2ccc(COC(=O)N[C@@H](CC(C)C)C(=O)N[C@@H](CCCNC(=N)N)C(=O)Nc3ccc(COC(=O)NCCCC(O)(P(=O)(O)O)P(=O)(O)O)cc3)cc2)cc1
[1]
  Drug uptake: 0.48 %ID
[2]
  Drug uptake: 2.33 %ID
[3]
  Drug uptake: 0.039 %ID
[4]
  Drug uptake: 1.3 %ID
[5]
  Drug uptake: 0.026 %ID
[6]
  Drug uptake: 0.053 %ID
[7]
  Drug uptake: 2.12 %ID
[8]
  Drug uptake: 0.11 %ID
[9]
  Drug uptake: 0.8 %ID
[10]
  Drug uptake: 0.076 %ID
[11]
  Drug uptake: 0.35 %ID
[12]
  Drug uptake: 2.5 %ID
[13]
  Drug uptake: 0.017 %ID
[14]
  Drug uptake: 0.3 %ID
[15]
  Activity: Non-Toxic
[16]
  Drug uptake: 0.022 %ID
[17]
  Drug uptake: 0.22 %ID
[18]
  Drug metabolism: 53%
[19]
  Drug metabolism: < 3%
[20]
  Drug metabolism: 27%
[21]
  Drug uptake: 0.014 %ID
[22]
  Drug uptake: Active
[23]
  Drug metabolism: 44%
[24]
  Activity: Toxic
[25]
  Drug uptake: 0.74 %ID
[26]
  Drug uptake: 0.025 %ID
[27]
  Activity: Non-Toxic
[28]
  metabolised at 24 h, 100 µM: 55%
[29]
  Drug uptake: 2.1 %ID
[30]
  Drug uptake: 0.08 %ID
[31]
  Drug uptake: 8.95 %ID
[32]
  Drug uptake: 0.037 %ID
[33]
  Drug uptake: 0.025 %ID
[34]
  Drug uptake: 0.21 %ID
[35]
  Drug uptake: 0.021 %ID
